# Rows were chosen to be rich in hits. Some 2.7% of all compounds tested hit in one or more screens of this group.
# S100A4 MyoIIA – inhibitors of S100A4-myosin IIA peptide binding, primary screen, biochemical, fluorescence polarization, TAMRA-MyoIIA peptide; Protein S100-A4 (Homo sapiens), P26447; inhibition, % at 10.7 µM; hit rate 0.14% among 360,000; AID 652163, 2013;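 active = mean inhibition of at least 70% across replicates, with every replicate also reaching that level; inconclusive = mean inhibition reaches 70% but some replicates fall short; inactive = mean inhibition below 70%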
# Target sequence (P26447 whole entry, looked up): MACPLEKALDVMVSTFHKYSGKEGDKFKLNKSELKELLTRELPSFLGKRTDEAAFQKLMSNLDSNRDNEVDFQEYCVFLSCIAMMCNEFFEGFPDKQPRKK
#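 assay system = human S100A4 monomer with TAMRA-labelled myosin IIA peptide | also added = labelled myosin peptide probe, 5 nM | incubation = 5 min between mix addition and reading | control set = DMSO and TFP controls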
# E-selectin induc – E-selectin induction in HUVECs, primary screen, imaging, HUVEC, immunofluorescence imaging, single point | P16581 | normalized: neutral wells 0, TNF-alpha wells 100 | activation, % at 7.58 µM | hit rate 0.37% among 260,000;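 active = mean E-selectin-positive cell signal at least 10% of the positive control, reached in at least 60% of replicates, without over 20% cell loss; inconclusive = no rule given, readout overlaps actives, possibly toxicity-flagged; inactive = the rest, including those meeting only one limit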
#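 Test system – human umbilical vein endothelial cells (HUVEC), E-selectin induction · Input – 3,000 HUVEC seeded per well · Buffer or medium – EGM-2, gelatin · Compound dosing – single-point compound dose · Detection – immunofluorescence imaging · Measure – percent E-selectin-positive cells · Controls – TNF-alpha high, DMSO low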
# HIV Env fusion – inhibitors of HIV-1 Env-driven cell-cell fusion, primary screen, HeLa-JRFL effector, CEM21 target cells, luciferase; inhibition, % at 12.3 µM; hit rate 1.1% among 360,000; AID 651610, 2012;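 active = mean replicate inhibition score of at least 50 and every replicate individually at or above 50; inconclusive = only one of the two criteria met; inactive = mean below 50 and not all replicates reaching 50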
# F508del corr – F508del CFTR correction, initial screen, CFBE line, single point. CFBE cells, YFP halide quenching; stimulated with forskolin plus potentiator P3; % fluorescence drop versus neutral controls. activity (quench increase), % at 7.58 µM. hit rate 0.36% among 350,000. AID 720511, 2013;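 active = mean added fluorescence quench of at least 8% versus neutral control, with both replicates also reaching 8%; inconclusive = only one of the mean or replicate conditions met; inactive = mean below 8% and not both replicates reaching 8%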;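 note: cells transiently co-express mutant CFTR-F508del with the halide-sensitive YFP; corrector assay measuring rescue of mutant channel to the surface after 24 h compound exposure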
# FGF22 binding – binders of human FGF22 protein, primary screen, FGF22 synaptogenesis inhibitor project, biophysical, thermal shift, single point. activity (Tm shift, normalised), % at 9.99 µM. recombinant FGF22 thermal shift, SYPRO orange fluorescence; percent of sucrose octasulfate shift, DMSO zero. hit rate 1.5% among 340,000. AID 651658, 2012;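 active = mean Tm shift, scaled 0 neutral to 100 positive control, at about 1.3% or above, every replicate too, limit read from the data; inconclusive = no clear call, values can overlap the other calls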
# Target sequence (Q9HCT0 whole entry, looked up): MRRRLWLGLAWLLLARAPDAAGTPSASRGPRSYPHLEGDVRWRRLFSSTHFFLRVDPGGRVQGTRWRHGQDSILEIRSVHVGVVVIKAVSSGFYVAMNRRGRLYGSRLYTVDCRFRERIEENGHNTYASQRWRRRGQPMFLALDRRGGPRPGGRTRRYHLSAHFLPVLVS
# A number is an active result; . = inactive; ? = inconclusive; / = no result given; ! = a repeat was not active; [ ] = dose if it differs, or a comment.
SMILES,S100A4 MyoIIA,E-selectin induc,HIV Env fusion,F508del corr,FGF22 binding
CCS(=O)(=O)N1CCC(C(=O)NCc2ccc(OC)cc2)CC1,.,/,.,.,43.3
C[C@@H]1CN([C@H](C)CO)C(=O)c2cc(NC(=O)NC3CCCCC3)ccc2O[C@H]1CN(C)S(=O)(=O)c1cccs1,.,.,.,.,.
O=C(C[C@@H]1CC[C@@H]2[C@H](COC[C@H](O)CN2C(=O)c2ccccc2)O1)NC1Cc2ccccc2C1,.,.,/,.,.
Cc1sc2ncnc(Sc3nnnn3-c3ccc(Cl)cc3)c2c1C,/,/,50,/,/
N#Cc1c(N)n(C2OC(CO)C(O)C2O)c2ncnc(N)c12 (stereo not given),.,.,84,.,43
O=C(NCc1ccco1)C1CC(c2ccc(Cl)cc2)=NO1 (stereo not given),.,/,.,.,43
O=S(=O)(NCC(c1cccnc1)N1CCN(c2ccc(F)cc2)CC1)c1ccccc1 (stereo not given),.,/,/,.,.
O=C(c1ccncc1)N1CC2(C1)[C@@H](c1ccccc1)[C@H](CO)N2C(=O)CC1CC1,.,.,/,.,.
CC(C)C#Cc1ccc2c(c1)O[C@@H](CN(C)Cc1ccccc1)[C@@H](C)CN([C@H](C)CO)S2(=O)=O,.,.,.,.,.
COc1ccc(CC2(CO)CCN(Cc3ccc4nsnc4c3)CC2)cc1,.,/,.,.,43
CCC(=O)N1[C@H](CN(C)C(=O)c2cccc(F)c2)[C@@H](c2ccccc2)[C@@H]1CO,/,.,/,.,/
O=C(NCc1nnnn1-c1ccc(Cl)cc1)C(=O)c1c[nH]c2ccccc12,.,.,/,11,.
Cc1nc2ncnn2c(N2CCN(C(c3ccccc3)c3ccccc3)CC2)c1C,/,/,.,/,/
COc1ccc(C#Cc2ccc([C@H]3[C@@H](CO)N4CCCCN(C(=O)Nc5ccccc5)C[C@@H]34)cc2)cc1,.,.,/,.,.
CCC(=O)Nc1ccc2c(c1)OC[C@@H](C)N(Cc1cncnc1)C[C@@H](C)[C@H](OC)CN(C)C2=O,.,.,/,.,.
CC(=O)N(C)C[C@@H]1Oc2cc(C3=CCCC3)ccc2S(=O)(=O)N([C@@H](C)CO)C[C@@H]1C,.,.,.,.,.
O=C1/C(=C\c2cc(Cl)c(O)c(Cl)c2)SC(=S)N1Cc1ccccc1,.,/,.,28,.
COc1ccc(S(=O)(=O)Nc2cccc3c2O[C@@H](CN(C)S(=O)(=O)c2ccc(Cl)cc2)[C@H](C)CN([C@@H](C)CO)C3=O)cc1,.,.,.,.,.
C=CCN=c1scc(-c2ccccc2)n1/N=C/c1ccccn1,.,.,.,8.4!,.
CCN(CC)c1c(-c2ccccc2)c2cc(C)ccc2[nH]c1=O,.,.,68,.,.
CN1C(=O)c2cc(NC(=O)c3cccc(F)c3)ccc2OC[C@H]2O[C@@H](CC(=O)NCc3ccccc3Cl)CC[C@H]21,.,.,/,.,1.6
CO[C@H]1CN(C)C(=O)c2cc(NS(=O)(=O)c3ccccc3C)ccc2OC[C@H](C)N(S(C)(=O)=O)C[C@H]1C,.,.,.,.,.
COc1ccc(CNC(=O)[C@@H](NC(=O)C2CCN(S(=O)(=O)c3ccccc3)CC2)C(C)C)cc1,.,.,.,.,.
COc1cc(OC)cc(C(=O)OCC(=O)NC(c2ccccc2)c2ccccc2)c1,.,.,/,8.2,.
C[C@@H]1CN([C@@H](C)CO)C(=O)c2cc(NS(=O)(=O)c3cn(C)cn3)ccc2O[C@@H]1CN(C)C(=O)Nc1ccccc1,.,.,.,.,.
SMILES,S100A4 MyoIIA,E-selectin induc,HIV Env fusion,F508del corr,FGF22 binding
CCN(CC)C(=O)C1=C(C)N(Cc2ccccc2)C(=O)C(CC(=O)NCc2cccs2)C1 (stereo not given),.,.,.,.,44
C[C@@H]1CN([C@H](C)CO)C(=O)c2cc(NC(=O)CCC(F)(F)F)ccc2O[C@@H]1CN(C)C(=O)Nc1cccc2ccccc12,.,.,.,.,.
COc1ccccc1NC(=S)N1CCCC1,/,/,.,/,/
COc1ccccc1-n1c(C)nnc1SCC(N)=O,/,/,.,/,/
COc1ccccc1-c1ccc([C@H]2[C@@H](CO)N3CCCCN(Cc4ccncc4)C[C@@H]23)cc1,.,.,/,.,.
CN(CC(=O)NCCc1ccc(S(N)(=O)=O)cc1)c1ccccc1,.,/,.,.,43
C=CCn1c(SCC(=O)N(C)C2CCS(=O)(=O)C2)nc2ccccc2c1=O (stereo not given),.,.,.,19,.
O=C(C[C@H]1CC[C@H](NC(=O)C2CC2)[C@@H](CO)O1)Nc1nccs1,.,.,.,.,.
CCN1/C(=C/c2ccc3cc(C)cc(C)c3[n+]2CC)Sc2cc(C)ccc21,.,/,.,65,.
NS(=O)(=O)c1ccc(CCNC(=O)CN2CCN(c3ccc(F)cc3)CC2)cc1,/,/,64,/,/
O=C([C@H]1[C@H](CO)[C@H]2Cn3c(ccc(-c4cccnc4)c3=O)[C@@H]1N2Cc1ccncc1)N1CCOCC1,.,.,/,.,.
O=C(C[C@H]1CC[C@H]2[C@@H](COC[C@H](O)CN2S(=O)(=O)c2ccc(Cl)cc2)O1)N[C@@H]1CCN(Cc2ccccc2)C1,.,.,/,.,.
COCC#Cc1cnc2c(c1)C(=O)N([C@@H](C)CO)C[C@@H](C)[C@H](CN(C)C(C)=O)O2,.,.,.,.,.
O=C(Nc1ccc(Cl)cn1)C1C(c2ccccc2)C1(Cl)Cl (stereo not given),.,/,.,.,44
C[C@H]1C[C@H]2[C@@H]3CCC4=CC(=O)C=C[C@]4(C)[C@@]3(F)[C@@H](O)C[C@]2(C)[C@@]1(O)C(=O)CO,.,.,.,10,.
O=C(Nc1ccccc1Cc1ccccc1)c1ccccc1NS(=O)(=O)c1ccc(Cl)s1,/,.,67,/,/
Cc1cc([N+](=O)[O-])nn1CC(=O)NCCCN1CCOCC1,.,26.7,.,.,.
Cc1noc(NS(=O)(=O)c2ccc(NC(=O)/C=C/c3ccc(C(C)C)cc3)cc2)c1C,.,.,.,.,1.4

# Compound activity as filed in PubChem.
